Measurements: ChEMBL document CHEMBL4765447, “Design, synthesis and biological evaluation of diamino substituted cyclobut-3-ene-1,2-dione derivatives for the treatment of drug-resistant tuberculosis” (Eur J Med Chem, 2020)
In brackets after ≈: the same amount, converted by molar mass.

Tests used:
[1] = test system: Mycobacterium tuberculosis H37Rv; test: Inhibition of ATP synthase in Mycobacterium tuberculosis H37Rv assessed as reduction in bacterial growth incubated for 7 days by microplate alamar blue assay; settings: time 7.0 day
Outline: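 Microplate alamar blue assay. Strains grown to late log phase in 7H9 broth with 0.2% glycerol, 0.05% Tween 80 and 10% ADC, then washed, filtered (8 µm) and frozen. Twofold compound dilutions with 2×10^5 CFU per well at 37 °C. On day 7, Tween 80 and alamar blue added; after 16–24 h, fluorescence read at 530/590 nm. MIC is the lowest concentration giving ≥90% fluorescence reduction versus bacterium-only controls.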

[2] = target: Voltage-gated inwardly rectifying potassium channel KCNH2 (Homo sapiens, UniProt Q12809); test: Inhibition of human ERG stably expressed in HEK293 cells by whole-cell manual patch clamp method; type: cell-based
Voltage-gated inwardly rectifying potassium channel KCNH2, sequence (Q12809 whole entry): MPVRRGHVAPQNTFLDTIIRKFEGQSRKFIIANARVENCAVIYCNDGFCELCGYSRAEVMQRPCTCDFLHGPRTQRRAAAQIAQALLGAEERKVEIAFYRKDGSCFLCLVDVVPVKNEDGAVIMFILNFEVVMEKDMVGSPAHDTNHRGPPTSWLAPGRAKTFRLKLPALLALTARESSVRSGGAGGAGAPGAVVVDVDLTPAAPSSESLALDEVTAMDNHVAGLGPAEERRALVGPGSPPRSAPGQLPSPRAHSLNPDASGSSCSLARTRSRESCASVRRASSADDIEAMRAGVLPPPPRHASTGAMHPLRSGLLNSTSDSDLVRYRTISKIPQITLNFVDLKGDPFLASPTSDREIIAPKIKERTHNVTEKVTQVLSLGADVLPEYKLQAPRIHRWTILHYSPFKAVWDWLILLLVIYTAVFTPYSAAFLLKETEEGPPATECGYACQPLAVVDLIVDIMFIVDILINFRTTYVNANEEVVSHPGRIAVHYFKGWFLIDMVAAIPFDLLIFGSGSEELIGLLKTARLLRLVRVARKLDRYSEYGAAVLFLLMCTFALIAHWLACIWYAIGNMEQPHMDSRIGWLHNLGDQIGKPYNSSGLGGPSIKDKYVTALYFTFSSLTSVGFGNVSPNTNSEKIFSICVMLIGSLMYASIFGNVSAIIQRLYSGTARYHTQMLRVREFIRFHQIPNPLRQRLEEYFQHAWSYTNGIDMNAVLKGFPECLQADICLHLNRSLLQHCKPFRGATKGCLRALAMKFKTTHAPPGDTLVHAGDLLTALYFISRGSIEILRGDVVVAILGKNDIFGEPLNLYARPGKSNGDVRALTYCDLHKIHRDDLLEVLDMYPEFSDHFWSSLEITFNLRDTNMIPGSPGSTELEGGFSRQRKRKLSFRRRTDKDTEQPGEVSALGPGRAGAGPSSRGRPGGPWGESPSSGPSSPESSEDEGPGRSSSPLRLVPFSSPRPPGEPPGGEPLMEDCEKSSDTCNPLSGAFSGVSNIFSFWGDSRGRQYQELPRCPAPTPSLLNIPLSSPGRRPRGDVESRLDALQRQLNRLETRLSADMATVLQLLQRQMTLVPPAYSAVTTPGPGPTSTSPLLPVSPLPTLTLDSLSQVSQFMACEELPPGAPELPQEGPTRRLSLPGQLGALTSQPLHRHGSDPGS

[3] = Half life in human hepatocytes at 1 uM measured after 30 mins by LC-MS/MS analysis; type: ADME, cell-based, Hepatocyte
Outline: (§1)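 Pooled male CD-1 mouse or pooled human hepatocytes, pre-incubated 20 min at 37 °C in CO2. Compound at 1 µM final with 1 million cells/mL. Samples taken at 0 and 30 min, quenched and centrifuged 15 min at 4 °C. Parent compound remaining measured by LC-MS/MS.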

[4] = Intrinsic clearance in CD-1 mouse hepatocytes at 1 uM measured after 30 mins by LC-MS/MS analysis; type: ADME, cell-based, Hepatocyte; settings: 0.5 h; outline: as §1
[5] = Half life in CD-1 mouse hepatocytes at 1 uM measured after 30 mins by LC-MS/MS analysis; type: ADME, cell-based, Hepatocyte; outline: as §1
[6] = Intrinsic clearance in human hepatocytes at 1 uM measured after 30 mins by LC-MS/MS analysis; type: ADME, cell-based, Hepatocyte; settings: 0.5 h; outline: as §1
[7] = test system: Vero; test: Cytotoxicity against African green monkey Vero cells assessed as reduction in cell viability measured after 48 hrs by MTT assay; type: cell-based; settings: Chlorocebus sabaeus
Outline: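 Vero cells grown in RPMI1640 with 10% FBS at 37 °C, 5% CO2, seeded at 4×10^5 cells/mL. Threefold dilutions from 64 to 0.26 µg/mL final, incubated 48 h at 37 °C. Monolayers washed with HBSS, then MTT added for 4 h. Absorbance read at 492 nm.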

[8] = MRT (0 to infinity) in Balb/c mouse at 5 mg/kg, iv by LC-MS analysis; type: ADME, organism-based; settings: in vivo
Outline: (§2)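 Male Balb/c mice (26–27 g), three per route. Single dose of 50 mg/kg p.o. in 0.5% carboxymethyl cellulose (5 mg/mL), or 5 mg/kg i.v. in 10% DMSO/50% PEG400/40% water (1 mg/mL). Blood taken at 5, 15, 30 min, 1, 2, 4, 7 and 24 h. Plasma extracted with acetonitrile (terfenadine internal standard) and quantified by LC-MS/MS in positive ESI. Non-compartmental analysis. F = dose-corrected AUC p.o./i.v.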

[9] = AUC (0 to t) in Balb/c mouse at 50 mg/kg, po by LC-MS analysis; type: ADME, organism-based; parameters: dose 50 mg/kg; settings: in vivo; outline: as §2
[10] = AUC (0 to t) in Balb/c mouse at 5 mg/kg, iv by LC-MS analysis; type: ADME, organism-based; parameters: dose 5 mg/kg; settings: in vivo; outline: as §2
[11] = AUC (0 to infinity) in Balb/c mouse at 5 mg/kg, iv by LC-MS analysis; type: ADME, organism-based; parameters: time infinity, route intravenous, dose 5 mg/kg; settings: in vivo; outline: as §2
[12] = Elimination half life in Balb/c mouse at 5 mg/kg, iv by LC-MS analysis; type: ADME, organism-based; settings: in vivo, read-out: beta t1/2 (converted); outline: as §2
[13] = Oral bioavailability in Balb/c mouse at 50 mg/kg by LC-MS analysis; type: ADME, organism-based; settings: in vivo; outline: as §2
[14] = Tmax in Balb/c mouse at 50 mg/kg, po by LC-MS analysis; type: ADME, organism-based; settings: in vivo; outline: as §2
[15] = AUC (0 to infinity) in Balb/c mouse at 50 mg/kg, po by LC-MS analysis; type: ADME, organism-based; parameters: route oral, time infinity, dose 50 mg/kg; settings: in vivo; outline: as §2
[16] = MRT (0 to infinity) in Balb/c mouse at 50 mg/kg, po by LC-MS analysis; type: ADME, organism-based; settings: in vivo; outline: as §2
[17] = Clearance in Balb/c mouse at 5 mg/kg, iv by LC-MS analysis; type: ADME, organism-based; settings: in vivo; outline: as §2
[18] = Elimination half life in Balb/c mouse at 50 mg/kg, po by LC-MS analysis; type: ADME, organism-based; settings: in vivo, read-out: beta t1/2 (converted); outline: as §2
[19] = Cmax in Balb/c mouse at 50 mg/kg, po by LC-MS analysis; type: ADME, organism-based; parameters: route oral, dose 50 mg/kg; settings: in vivo; outline: as §2

Row | Structure (SMILES) | MIC=>90 [1] | IC50 [7] | further results
1 | NNC(=O)c1ccncc1 | 0.019 mg/L (≈ 0.139 µM) | – | –
2 | O=c1c(NCc2ccccn2)c(Nc2ccc(N3CCSCC3)c(C(F)(F)F)c2)c1=O | 9.4 mg/L (≈ 21 µM) | – | –
3 | CN(C)c1ccc(Nc2c(NCc3ccccn3)c(=O)c2=O)cc1 | 2 mg/L (≈ 6.19 µM) | – | –
4 | O=c1c(NCc2ccccn2)c(Nc2ccc3[nH]ccc3c2)c1=O | > 32 mg/L | – | –
5 | O=c1c(NCc2ccccn2)c(Nc2ccc(N3CCOCC3)cn2)c1=O | > 32 mg/L | – | –
6 | O=C1COCCN1c1ccc(Nc2c(NCc3ccccn3)c(=O)c2=O)cc1 | 7.75 mg/L (≈ 20.5 µM) | – | –
7 | O=c1c(NCc2ccccn2)c(Nc2ccc(N3CCOCC3)cc2)c1=O | 3.75 mg/L (≈ 10.3 µM) | > 64 mg/L | IC50 [2]: > 30 µM; half-life at 1 µM [3]: > 93.2 min; intrinsic clearance [4]: < 7.4 µL/min; half-life at 1 µM [5]: > 93.2 min; intrinsic clearance [6]: < 7.4 µL/min
8 | O=c1c(NCc2ccccn2)c(Nc2ccc3c(c2)OCO3)c1=O | 0.452 mg/L (≈ 1.4 µM) | > 64 mg/L | IC50 [2]: > 30 µM; half-life at 1 µM [3]: > 93.2 min; MRT inf [8]: 16.8 min; AUC(0-t) [9]: 2.2 µg·h/mL; AUC(0-t) [10]: 1.67 µg·h/mL; AUC(0-inf) [11]: 1.67 µg·h/mL; half-life [12]: 19.8 min; bioavailability [13]: 13.1%; intrinsic clearance [4]: 40.8 µL/min; Tmax [14]: 49.8 min; AUC(0-inf) [15]: 2.2 µg·h/mL; MRT inf [16]: 81.6 min; half-life at 1 µM [5]: 17 min; clearance [17]: 3.08 L/h/kg; half-life [18]: 30.6 min; intrinsic clearance [6]: < 7.4 µL/min; Cmax [19]: 1.33 µg/mL
9 | O=c1c(NCc2ccccn2)c(Nc2ccc(N3CCSCC3)cc2)c1=O | 1.54 mg/L (≈ 4.06 µM) | > 64 mg/L | IC50 [2]: > 30 µM; half-life at 1 µM [3]: 12.1 min; intrinsic clearance [4]: 55.1 µL/min; half-life at 1 µM [5]: 12.6 min; intrinsic clearance [6]: 57.2 µL/min
10 | O=c1c(NCc2ccccn2)c(Nc2ccc(N3CCCCC3)cc2)c1=O | 3.76 mg/L (≈ 10.4 µM) | – | –
11 | O=c1c(NCc2ccccn2)c(Nc2ccc(N3CCCOCC3)cc2)c1=O | 6.65 mg/L (≈ 17.6 µM) | – | –
12 | COc1ccccc1Nc1c(NCc2ccccn2)c(=O)c1=O | > 32 mg/L | – | –
13 | COc1ccc(Nc2c(NCc3ccccn3)c(=O)c2=O)cc1 | 3.42 mg/L (≈ 11 µM) | – | –
14 | O=C1NC(=O)C(c2ccc(N3CCOCC3)cc2)=C1NCc1ccccn1 | > 32 mg/L | – | –
15 | O=C1NC(=O)C(c2ccc(N3CCOCC3)cc2)=C1NCc1ccncc1 | > 32 mg/L | – | –
16 | O=C1OCC(c2ccc(N3CCOCC3)cc2)=C1NCc1ccccn1 | > 32 mg/L | – | –
17 | O=C1OCC(NCc2ccccn2)=C1c1ccc(N2CCOCC2)cc1 | > 32 mg/L | – | –
18 | O=C1OCC(c2ccc(N3CCOCC3)cc2)=C1NCc1cccnc1 | > 32 mg/L | – | –
19 | O=C1OCC(NCc2ccccn2)=C1c1ccc(N2CCSCC2)cc1 | > 32 mg/L | – | –
20 | O=c1c(NCc2ccccn2)c(Nc2ccc3c(c2)OCCO3)c1=O | 1.89 mg/L (≈ 5.59 µM) | > 64 mg/L | –
21 | Cc1cc(Nc2c(NCc3ccccn3)c(=O)c2=O)ccc1N1CCSCC1 | 0.496 mg/L (≈ 1.26 µM) | > 64 mg/L | IC50 [2]: > 10 µM; half-life at 1 µM [3]: 9 min; intrinsic clearance [4]: 127.8 µL/min; half-life at 1 µM [5]: 5.4 min; intrinsic clearance [6]: 77 µL/min
22 | O=c1c(NCc2ccccn2)c(Nc2ccc3ncsc3c2)c1=O | 1.91 mg/L (≈ 5.68 µM) | > 64 mg/L | –
23 | O=c1c(NCc2ccccn2)c(Nc2ccc(N3CCOCC3)nc2)c1=O | > 32 mg/L | – | –

Row | Structure (SMILES) | MIC=>90 [1] | IC50 [7] | further results
24 | O=c1c(NCc2ccccn2)c(Nc2ccc(C(F)(F)F)cc2)c1=O | 14.9 mg/L (≈ 42.9 µM) | – | –
25 | CO[C@H]1/C=C/O[C@@]2(C)Oc3c(C)c(O)c4c(O)c(c(/C=N/N5CCN(C)CC5)c(O)c4c3C2=O)NC(=O)/C(C)=C\C=C\[C@H](C)[C@H](O)[C@@H](C)[C@@H](O)[C@@H](C)[C@H](OC(C)=O)[C@@H]1C | 0.015 mg/L (≈ 0.0182 µM) | – | –
26 | Cc1cc(Nc2c(NCc3ccccn3)c(=O)c2=O)ccc1N1CCOCC1 | 2.45 mg/L (≈ 6.48 µM) | > 64 mg/L | –
27 | COc1cccc(Nc2c(NCc3ccccn3)c(=O)c2=O)c1 | 6.02 mg/L (≈ 19.5 µM) | – | –
28 | O=c1c(NCc2cccnc2)c(Nc2ccc(N3CCSCC3)cc2)c1=O | > 32 mg/L | – | –
29 | Cc1ccc(CNc2c(Nc3ccc(N4CCSCC4)cc3)c(=O)c2=O)nc1 | > 32 mg/L | – | –
30 | N#Cc1cc(Nc2c(NCc3ccccn3)c(=O)c2=O)ccc1N1CCSCC1 | 1.23 mg/L (≈ 3.04 µM) | > 64 mg/L | –
31 | O=c1c(NCc2ccccn2)c(Nc2cccc(N3CCSCC3)c2)c1=O | > 32 mg/L | – | –
32 | O=C1OCC(NCc2cccnc2)=C1c1ccc(N2CCOCC2)cc1 | > 32 mg/L | – | –
33 | Cc1cccc(CNc2c(Nc3ccc(N4CCSCC4)cc3)c(=O)c2=O)n1 | 3.65 mg/L (≈ 9.24 µM) | – | –
34 | O=c1c(NCc2ccccn2)c(Nc2ccc3c(c2)OCCCO3)c1=O | 2.22 mg/L (≈ 6.32 µM) | > 64 mg/L | –
35 | O=C1NC(=O)C(c2ccc(N3CCOCC3)cc2)=C1NCc1cccnc1 | > 32 mg/L | – | –
36 | O=c1c(NCc2ccccn2)c(Nc2ccc3scnc3c2)c1=O | 0.963 mg/L (≈ 2.86 µM) | > 64 mg/L | IC50 [2]: > 10 µM
37 | O=c1c(NCc2ccccn2)c(-c2ccc(N3CCOCC3)cc2)c1=O | 0.12 mg/L (≈ 0.343 µM) | > 64 mg/L | IC50 [2]: > 30 µM; half-life at 1 µM [3]: 31.7 min; intrinsic clearance [4]: 40.6 µL/min; half-life at 1 µM [5]: 17.1 min; intrinsic clearance [6]: 21.9 µL/min
38 | O=c1c(NCc2ccccn2)c(Nc2ccc(N3CC[S+]([O-])CC3)cc2)c1=O | 15.8 mg/L (≈ 39.9 µM) | – | –
39 | O=C1CCc2ccc(Nc3c(NCc4ccccn4)c(=O)c3=O)cc21 | 1.83 mg/L (≈ 5.5 µM) | > 64 mg/L | –
40 | O=C1CCCc2cc(Nc3c(NCc4ccccn4)c(=O)c3=O)ccc21 | 0.739 mg/L (≈ 2.13 µM) | > 64 mg/L | half-life at 1 µM [3]: 41.9 min; intrinsic clearance [4]: 67.2 µL/min; half-life at 1 µM [5]: 10.3 min; intrinsic clearance [6]: 16.6 µL/min
41 | O=C1CCc2cc(Nc3c(NCc4ccccn4)c(=O)c3=O)ccc21 | 3.46 mg/L (≈ 10.4 µM) | > 64 mg/L | –
42 | O=c1c(NCc2ccccn2)c(Nc2ccc(Cl)cc2)c1=O | 7.7 mg/L (≈ 24.5 µM) | – | –
43 | O=c1c(NCc2ccccn2)c(Nc2ccc3c(c2)CCC3)c1=O | 0.979 mg/L (≈ 3.07 µM) | > 64 mg/L | IC50 [2]: > 30 µM; half-life at 1 µM [3]: 10.3 min; intrinsic clearance [4]: 62.4 µL/min; half-life at 1 µM [5]: 11.1 min; intrinsic clearance [6]: 67.1 µL/min
44 | COc1cc(Nc2c(NCc3ccccn3)c(=O)c2=O)ccc1N1CCSCC1 | > 32 mg/L | – | –
45 | O=c1c(NCc2ccccn2)c(Nc2ccc3sccc3c2)c1=O | > 32 mg/L | – | –
